Consider ten molecules from paper PMC2364724 (Drug metabolism and disposition: the biological fate of …, 2007).

Data set [1] relates to purified CYP4A11. The conditions noted are these: higher for CYP4A11; ref Powell et al., 1998; cited from earlier work.
The test system of data set [2] is pooled HIM. The experiment in a line: Phase I biotransformation of DB289 in pooled HIM. The class given is in vitro ADME, human. The settings on record: for Phase I metabolite detection (HPLC/UV): 10 μM DB289, pooled HIM 0.2 mg/ml, NADPH, up to 120 min. Summed up: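 Test compound (10 μM) with pooled HIM (0.2 mg/ml) in 100 mM phosphate pH 7.4, 3.3 mM MgCl2. Equilibrated 5 min at 37°C, then started with 1 mM NADPH. Aliquots taken at 0, 15, 30 and 120 min were quenched in ice-cold acetonitrile and analysed by HPLC/UV. Metabolites were assigned by retention time against synthetic standards. Controls omitted NADPH, microsomal protein or substrate.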

The conditions of data set [3]: six healthy men, p.o. 14C-DB289, single-dose escalation; ref C. Olson, Immtech Pharmaceuticals Inc., personal communication; cited from earlier work.
The subject of data set [4] is HLM. The conditions noted are these: panel of HLM; ref Wang et al., 2006; cited from earlier work.
The subject of data set [5] is human intestinal microsomes (HIM). Put plainly: Enzyme kinetics of M1 formation. The settings on record: for KMapp(1): 5 min. The class given is in vitro ADME.
Data set [6] can be described thus: Enzyme kinetics of M1 formation. It is filed as in vitro ADME, human. The conditions noted are these: human.
Data set [7] is described as follows: Solubility in the incubation buffer. The class given is physicochemical. The settings on record: highest concentration tested 25 μM.
Data set [8] concerns pooled HLM (human liver microsomes). The settings on record: M1 formation, 0.02 mg/ml protein, 3 min, ref Wang et al., 2006; cited from earlier work.
Data set [9] relates to recombinant CYP2J2. The settings on record: ref Hashizume et al. (2002); cited from earlier work.
Data set [10] has as its system pooled HLM. The experiment in a line: Effect of α-NF on M1 formation by pooled HLM. It is filed as biochemical, human. The settings on record: 1 μM α-NF, 3 μM DB289, P > 0.05.
The target of data set [11] is T1, recombinant CYP2J2 (Homo sapiens, UniProt P51589).
T1 sequence (P51589 1-502): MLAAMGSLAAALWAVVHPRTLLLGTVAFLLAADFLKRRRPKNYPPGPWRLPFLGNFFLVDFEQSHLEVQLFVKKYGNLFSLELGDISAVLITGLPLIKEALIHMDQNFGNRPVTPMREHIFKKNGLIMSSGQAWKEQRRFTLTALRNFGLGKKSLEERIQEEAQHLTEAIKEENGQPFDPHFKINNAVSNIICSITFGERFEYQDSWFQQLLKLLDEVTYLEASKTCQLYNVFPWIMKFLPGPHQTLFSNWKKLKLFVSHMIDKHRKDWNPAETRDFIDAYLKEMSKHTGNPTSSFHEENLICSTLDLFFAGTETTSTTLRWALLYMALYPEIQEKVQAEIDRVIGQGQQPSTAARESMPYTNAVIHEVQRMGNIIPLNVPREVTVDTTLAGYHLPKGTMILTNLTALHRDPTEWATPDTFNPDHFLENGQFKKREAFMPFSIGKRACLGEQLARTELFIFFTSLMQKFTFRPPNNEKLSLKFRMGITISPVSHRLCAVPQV
Put plainly: Effect of α-NF on M1 formation by recombinant CYP2J2. It is filed as biochemical. The settings on record: recombinant CYP2J2 10 pmol/ml, 1 μM α-NF, 3 μM DB289, P < 0.05.

Data set [12] concerns the target T2, recombinant CYP4F2 (Homo sapiens, UniProt P78329).
T2 sequence (P78329 5-520): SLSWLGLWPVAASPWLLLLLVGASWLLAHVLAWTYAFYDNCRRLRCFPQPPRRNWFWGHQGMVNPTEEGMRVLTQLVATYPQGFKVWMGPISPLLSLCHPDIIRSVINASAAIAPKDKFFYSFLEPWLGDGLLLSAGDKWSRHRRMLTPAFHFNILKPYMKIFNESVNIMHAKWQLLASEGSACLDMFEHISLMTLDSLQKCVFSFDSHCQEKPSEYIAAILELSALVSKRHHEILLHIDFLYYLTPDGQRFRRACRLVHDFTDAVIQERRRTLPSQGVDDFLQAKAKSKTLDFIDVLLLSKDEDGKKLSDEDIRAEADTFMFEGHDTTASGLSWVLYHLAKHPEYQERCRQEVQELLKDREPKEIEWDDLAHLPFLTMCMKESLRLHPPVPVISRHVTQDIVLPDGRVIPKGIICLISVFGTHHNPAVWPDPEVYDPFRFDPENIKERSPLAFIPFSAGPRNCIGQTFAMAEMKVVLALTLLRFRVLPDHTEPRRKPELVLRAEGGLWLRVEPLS
Put plainly: Effect of α-NF on M1 formation by recombinant CYP4F2. The class given is biochemical. The settings on record: recombinant CYP4F2, 1 μM α-NF, 3 μM DB289, P > 0.05.

The target in data set [13] is T3, recombinant CYP4F3B (Homo sapiens, UniProt Q08477).
T3 sequence (Q08477 1-520 isoform Q08477-2): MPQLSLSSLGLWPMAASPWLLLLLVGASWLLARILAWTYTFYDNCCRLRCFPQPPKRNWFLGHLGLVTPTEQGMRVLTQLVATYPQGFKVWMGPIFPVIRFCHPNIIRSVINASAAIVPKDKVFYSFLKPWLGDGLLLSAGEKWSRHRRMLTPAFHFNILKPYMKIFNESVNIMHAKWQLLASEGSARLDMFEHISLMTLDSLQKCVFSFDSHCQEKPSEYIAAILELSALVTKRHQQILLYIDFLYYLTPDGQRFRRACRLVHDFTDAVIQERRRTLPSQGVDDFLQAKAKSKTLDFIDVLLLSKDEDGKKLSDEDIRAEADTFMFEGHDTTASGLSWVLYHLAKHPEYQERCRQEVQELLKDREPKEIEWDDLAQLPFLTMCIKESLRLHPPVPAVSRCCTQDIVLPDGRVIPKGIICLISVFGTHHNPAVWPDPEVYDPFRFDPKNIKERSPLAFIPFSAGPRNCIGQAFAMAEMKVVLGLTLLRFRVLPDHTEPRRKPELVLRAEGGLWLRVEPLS
Put plainly: Effect of α-NF on M1 formation by recombinant CYP4F3B. The class given is biochemical. The settings on record: 1 μM α-NF, 3 μM DB289, P > 0.05.

Data set [14] deals with P450 enzymes of pooled HIM (M1 formation from DB289). Put plainly: Chemical inhibition of M1 formation in pooled HIM. The class given is biochemical, human.
Data set [15] concerns the target recombinant CYP3A4 (Homo sapiens, UniProt P08684). The experiment in a line: Effect of α-NF on M1 formation by recombinant CYP3A4. The class given is biochemical. The settings on record: recombinant CYP3A4 10 pmol/ml, 1 μM α-NF, 3 μM DB289, 15 min, P < 0.05.
The mark [16] stands for this setting: M1 formation, HIM 3, 0.2 mg/ml protein.
The mark [17] stands for this setting: M1 formation, HIM 7, 0.2 mg/ml protein.
[18] abbreviates: M1 formation, HIM 30, 0.2 mg/ml protein.
[19] abbreviates: M1 formation, HIM 31, 0.2 mg/ml protein.

Each structure is given as a SMILES string. “And” between values parts separate entries of the source, which are not always exact repeats. Identical values can stand only once.

recombinant CYP3A4, sequence (P08684 whole entry): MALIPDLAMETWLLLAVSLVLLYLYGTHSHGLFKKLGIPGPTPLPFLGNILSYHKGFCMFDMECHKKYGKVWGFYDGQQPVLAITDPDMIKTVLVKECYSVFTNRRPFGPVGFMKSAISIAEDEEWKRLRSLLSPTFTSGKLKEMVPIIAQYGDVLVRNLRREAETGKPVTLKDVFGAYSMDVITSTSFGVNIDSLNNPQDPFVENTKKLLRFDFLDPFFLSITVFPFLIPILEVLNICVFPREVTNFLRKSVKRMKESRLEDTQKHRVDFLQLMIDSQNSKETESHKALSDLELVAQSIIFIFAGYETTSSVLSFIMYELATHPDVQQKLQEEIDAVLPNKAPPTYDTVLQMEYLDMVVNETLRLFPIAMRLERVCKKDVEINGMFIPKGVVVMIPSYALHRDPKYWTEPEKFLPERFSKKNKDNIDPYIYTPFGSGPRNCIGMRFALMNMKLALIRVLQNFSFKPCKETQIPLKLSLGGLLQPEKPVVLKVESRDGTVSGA

For `CCCCC/C=C\C/C=C\C/C=C\C/C=C\CCCC(=O)O` [arachidonic acid], the “Km of 20-HETE formation, CYP4A11 relative to CYP4F2” value in [1] is 10 fold.

For the molecule `CON=C(N)c1ccc(-c2ccc(-c3ccc(C(=N)N)cc3)o2)cc1` [M3], the “Phase I metabolite detection (HPLC/UV)” value in data set [2] is given as “identified”.

Consider `NC(=NO)c1ccc(-c2ccc(-c3ccc(C(N)=NO)cc3)o2)cc1` [M2], for which the “Phase I metabolite detection (HPLC/UV)” value in data set [2] is reported as “identified”.

As for `CONC(=N)c1ccc(-c2ccc(-c3ccc(C(=N)NOC)cc3)o2)cc1` [DB289, 2,5-bis(4-amidinophenyl)furan-bis-O-methylamidoxime], in [3], the “coefficient of variation for Cmax” value is “approximately 50%”. The “coefficient of variation for area under the curve” value in data set [3] was “approximately 50%”. Besides, in data set [3], the “coefficient of variation for terminal half-life” value is given as “approximately 50%”. In addition, in [4], the “variation in M1 formation rates” value was 4 fold and ~ 4 fold. Further, in data set [5] (HIM versus pooled HLM), the “total intrinsic clearance of M1 formation by HIM relative to pooled HLM” value is “at most 10%”. In addition, the “Vmax(1)” value in data set [5] (M1 formation, HIM 1, 0.2 mg/ml protein) was 0.12 nmol/min/mg protein; in data set [5] (M1 formation, HIM 2, 0.1 mg/ml protein), 0.42 nmol/min/mg protein; in [5] (setting [16]), 0.24 nmol/min/mg protein; in data set [5] (setting [17]), 0.89 nmol/min/mg protein; in data set [5] (setting [18]), 0.19 nmol/min/mg protein; in [5] (setting [19]), 0.02 nmol/min/mg protein. The “Vmax(1)” value stood at 0.44 nmol/min/mg protein in data set [5] (M1 formation, HIM 32, 0.1 mg/ml protein) and 0.19 nmol/min/mg protein in data set [5] (M1 formation, pooled HIM, 0.2 mg/ml protein). Further, the “KMapp(1)” value in data set [5] (M1 formation, HIM 1, 0.2 mg/ml protein, biphasic) is 0.8 µM; in data set [5] (M1 formation, HIM 2, 0.1 mg/ml protein, biphasic), 0.7 µM; in data set [5] (setting [16]), 1.3 µM; in data set [5] (setting [17]), 1.3 µM; in data set [5] (M1 formation, HIM 12, 0.2 mg/ml protein) it was 2.3 µM; in data set [5] (M1 formation, HIM 23A, 0.2 mg/ml protein, biphasic), 2.4 µM. Moreover, the “KMapp(1)” value in [5] (setting [18]) is 0.6 µM; in [5] (setting [19]), 1.4 µM; in data set [5] (M1 formation, HIM 32, 0.1 mg/ml protein, 37°C) it was 0.6 µM; in data set [5] (M1 formation, pooled HIM, 0.2 mg/ml protein, biphasic), 0.7 µM; in data set [8] it was 0.5 µM. In addition, in [5] (M1 formation, nine individual HIM), the “KMapp(1), average” value worked out at 1.3 µM. The microsomal CLint is 730 µL/min/mg in [6] (human intestinal microsomes (individual HIM 32), pH 7.4, CL′int(1), M1 formation, HIM 32, Vmax(1)/KMapp(1)); 10 to 730 µL/min/mg in data set [6] (human intestinal microsomes (pooled and nine individual HIM), pH 7.4, total intrinsic clearance [CL′int(1) + CL′int(2)] of M1 formation, range, HIM). For the same molecule, the “solubility in the incubation buffer” value in data set [7] is on record as “limited”.

Regarding `N=C(N)c1ccc(-c2ccc(-c3ccc(C(N)=NO)cc3)o2)cc1` [M4], in [2], the “Phase I metabolite detection (HPLC/UV)” value is recorded as “not detected”.

The Km is the concentration of substrate that gives half-maximal velocity. As to `CC(C)(C)c1ccc(C(=O)CCCN2CCC(OC(c3ccccc3)c3ccccc3)CC2)cc1` [ebastine], the Michaelis-Menten constant (Km) in data set [9] was 1.3 µM.

On to `O=c1cc(-c2ccccc2)oc2c1ccc1ccccc12` [α-NF, α-naphthoflavone], for which the “effect on M1 formation” value in data set [10], in [12] and in data set [13] was “not significant” each time. In addition, the “activation of M1 formation” value in data set [11] is 55%; in data set [14] (different lot of pooled HIM, 1 μM α-NF, 3 μM DB289, P < 0.05) it was 34%; in data set [14] (pooled HIM, 3 μM DB289 (Fig. 2A)), 43%; in data set [15], 120%.

As to `CON=C(N)c1ccc(-c2ccc(-c3ccc(C(N)=NO)cc3)o2)cc1` [M1], the “Phase I metabolite detection (HPLC/UV)” value in [2] is “identified”. Also, the “fraction of M1 further metabolized” value in [2] (within the first 15 min of incubation, 10 μM DB289, pooled HIM) is “Less than 10%”.

In the case of `CCCCCCCCCCCC(=O)O` [lauric acid], the “inhibition of M1 formation” value in data set [14] (pooled HIM 0.2 mg/ml, 3 μM DB289, 5 min, inhibitor concentration as in Fig. 2A) is “lack of inhibition”.

In the case of `N=C(N)c1ccc(-c2ccc(-c3ccc(C(=N)N)cc3)o2)cc1` [DB75, 2,5-bis(4-amidinophenyl) furan], in [2], the “Phase I metabolite detection (HPLC/UV)” value is “not detected”.
